# Measured values reported in PMC10963326 (Heliyon, 2024).
# Key:
# [1] = biological target: human thrombin (Homo sapiens, UniProt P00734); assay: Direct inhibition of human thrombin, chromogenic substrate; format: biochemical; details: highest concentration tested of 600 μM, data not shown
# In short: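 Thrombin 6 nM final in 20 mM Tris-HCl pH 7.4, 100 mM NaCl, 2.5 mM CaCl2, 0.1% PEG8000, with or without 0.02% Tween80, at 25 or 37 °C. Test compound (DMSO vehicle) added, then either 10 min preincubation or none. Spectrozyme TH at 50 μM final; initial A405 rate. Residual activity was the ratio to the no-compound rate, fitted to a logistic equation for IC50, HS and ΔY.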
# [2] = biological target: thrombin exosite 1; details: binding to exosite 1 ref 21; cited from earlier work
Compound,inhibition of thrombin [1],Kd [2] [nM]
CCCCCCCCCCCCOS(=O)(=O)[O-].[Na+] [sodium dodecyl sulfate],did not inhibit,–
[5 F]-Hir-(54–65)-(SO3^−) [HirP],–,28
